A short description of assay [1]: Inhibition of Cryptococcus neoformans beta-carbonic anhydrase incubated for 15 mins prior to testing by stopped-flow CO2 hydration assay. Summed up:
(§1)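 CO2 was 1.7–17 mM. Initial rates were taken from at least six traces of the first 5–10% of reaction over 10–100 s, with uncatalysed rates subtracted. Inhibitor dilutions were in water down to 0.01 nM, preincubated with enzyme 15 min at room temperature.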

Assay [2] can be described thus: Inhibition of Brucella suis beta-carbonic anhydrase 1 incubated for 15 mins prior to testing by stopped-flow CO2 hydration assay. Summed up:
(§2)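 Stopped-flow CO2 hydration; 0.2 mM phenol red read at 557 nm in 10 mM Hepes pH 7.4, 10 mM Tris-HCl, 0.1 M NaSO4; CO2 1.7–17 mM. Inhibitor (10 mM water stock, diluted down to 0.01 nM) preincubated with enzyme 15 min at room temperature. Initial rates from at least six traces of the first 5–10% of reaction, over 10–100 s, with uncatalysed rates subtracted.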

Assay [3] is described as follows: Inhibition of Brucella suis beta-carbonic anhydrase 2 incubated for 15 mins prior to testing by stopped-flow CO2 hydration assay. The method in brief: as §2
Assay [4] can be described thus: Inhibition of Leishmania donovani chagasi beta-carbonic anhydrase incubated for 15 mins prior to testing by stopped-flow CO2 hydration assay. Summed up: as §1
Assay [5] can be described thus: Selectivity ratio of Ki for human alpha-carbonic anhydrase 1 to Ki for Cryptococcus neoformans beta-carbonic anhydrase. Summed up: (§3)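 Ki ratio, human CA isoform Ki divided by pathogen β-CA Ki, used as an index of selectivity for the pathogen enzyme over the human enzyme.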
Assay [6] in a line: Selectivity ratio of Ki for human alpha-carbonic anhydrase 1 to Ki for Brucella suis beta-carbonic anhydrase 1.
Assay [7] is described as follows: Selectivity ratio of Ki for human alpha-carbonic anhydrase 1 to Ki for Brucella suis beta-carbonic anhydrase 2.
Assay [8] is described as follows: Selectivity ratio of Ki for human alpha-carbonic anhydrase 1 to Ki for Leishmania donovani chagasi beta-carbonic anhydrase. The method in brief: as §3
The nature of assay [9]: Selectivity ratio of Ki for human alpha-carbonic anhydrase 2 to Ki for Cryptococcus neoformans beta-carbonic anhydrase. The method in brief: as §3
The nature of assay [10]: Selectivity ratio of Ki for human alpha-carbonic anhydrase 2 to Ki for Brucella suis beta-carbonic anhydrase 1.
Assay [11] is described as follows: Selectivity ratio of Ki for human alpha-carbonic anhydrase 2 to Ki for Brucella suis beta-carbonic anhydrase 2.
Assay [12] is described as follows: Selectivity ratio of Ki for human alpha-carbonic anhydrase 2 to Ki for Leishmania donovani chagasi beta-carbonic anhydrase. Summed up: as §3
Assay [13] has as its system Brucella suis. The assay is described as follows: Potency index, ratio of acetazolamide Ki to compound Ki for Brucella suis beta-carbonic anhydrase 1.
Assay [14] deals with Brucella suis. Description: Potency index, ratio of benzolamide Ki to compound Ki for Brucella suis beta-carbonic anhydrase 1.
The test system of assay [15] is Brucella suis. Description: Potency index, ratio of dichlorphenamide Ki to compound Ki for Brucella suis beta-carbonic anhydrase 1.
The subject of assay [16] is Brucella suis. The assay is described as follows: Potency index, ratio of acetazolamide Ki to compound Ki for Brucella suis beta-carbonic anhydrase 2.
For assay [17], the system named is Brucella suis. Description: Potency index, ratio of benzolamide Ki to compound Ki for Brucella suis beta-carbonic anhydrase 2.
Assay [18] has as its system Brucella suis. The assay is described as follows: Potency index, ratio of dichlorphenamide Ki to compound Ki for Brucella suis beta-carbonic anhydrase 2.

One may read the Ki as a dissociation constant, usually derived from enzyme kinetics or from competition with a known ligand. Lower therefore signals a stronger hold on the target. With `NS(=O)(=O)c1ccc(CC/N=C/c2c(F)c(F)cc(F)c2F)cc1`, the Ki in assay [1] stood at 2.26 nM; in assay [2] it was 29.2 nM; in [3], 2.56 nM; in assay [4] it was 107 nM. Further, the Ratio Ki was 1160 in assay [5]; 90.1 in assay [6]; 1030 in [7]; 24.5 in assay [8]; 288 in [9]; 22.3 in assay [10]. Moreover, the Ratio Ki turned out to be 255 in [11]; 6.1 in [12]; 2 with Brucella suis [13]; 2 with Brucella suis [14]; 2 in the assay with Brucella suis [15]; 100 in the assay with Brucella suis [16]. For the same compound, the Ratio Ki in the assay on Brucella suis [17] and in the assay on Brucella suis [18] was 100 each time.

On to `NS(=O)(=O)c1ccc(CC/N=C/c2c[nH]c3ccc(Br)cc23)cc1`, for which the Ki was 0.95 nM in assay [1], 24.9 nM in [2], 2.45 nM in assay [3] and 2030 nM in assay [4]. In addition, the Ratio Ki in assay [5] came out at 1840; in [6] it was 70.2; in assay [7] it was 714; in assay [8], 0.9; in assay [9], 627; in [10], 23.9. Besides, the Ratio Ki was determined as 243 in assay [11]; 0.3 in assay [12]; 2 in the assay on Brucella suis [13]; 2 in the assay on Brucella suis [14]; 2 in the assay with Brucella suis [15]; 100 with Brucella suis [16]. Moreover, the Ratio Ki in the assay on Brucella suis [17] and in the assay with Brucella suis [18] was 100 each time.

`NS(=O)(=O)c1ccc(/N=C/c2ccccc2)c(F)c1`: the Ki in assay [1] was 0.56 nM; in assay [2], 11.5 nM; in assay [3], 2.31 nM; in assay [4], greater than 2500 nM. Besides, the Ratio Ki in assay [5] is 891; in assay [6], 43.2; in assay [7] it was 216; in assay [8], less than 0.2; in [9], 1270; in [10], 61.5. In addition, the Ratio Ki in assay [11] was determined as 307; in [12] it was 0.3; in the assay on Brucella suis [13] it was 2; in the assay with Brucella suis [14], 2; in the assay with Brucella suis [15], 2; in the assay with Brucella suis [16], 100. Also, the Ratio Ki with Brucella suis [17] and with Brucella suis [18] was 100 throughout.
